Measured values as given in ChEMBL document CHEMBL4414567, “α-Pyrone and Sterol Constituents of Penicillium aurantiacobrunneum, a Fungal Associate of the Lichen Niebla homalea” (J Nat Prod, 2019).

Legend:
Assay type in all cases: functional, cell-based
HeLa = experiment: Antiproliferative activity against human HeLa cells measured after 72 hrs by sulforhodamine B assay
Outline: (§1)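 SRB antiproliferation assay: cells seeded at 100,000 cells per mL in 96-well plates, incubated with compound 72 h at 37 °C in 95% air/5% CO2; sulforhodamine B staining read-out; three independent experiments, each in triplicate.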

MCF7 = experiment: Antiproliferative activity against human MCF7 cells measured after 72 hrs by sulforhodamine B assay; settings: MCF7, 72 h
Outline: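 SRB assay. MCF-7 cells grown in RPMI-1640 with L-glutamine, 10% FBS and 1% antibiotic-antimycotic, at 37 °C in 95% air/5% CO2, and subcultured at 80–90% confluence. Seeded at 6000 cells per mL in 96-well plates, exposed for 72 h at 37 °C, then read by sulforhodamine B staining. Three independent experiments, each in triplicate.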

DU-145 = experiment: Antiproliferative activity against human DU145 cells measured after 72 hrs by sulforhodamine B assay; settings: DU-145, 72 h; outline: as §1
A2780 = experiment: Antiproliferative activity against human A2780 cells measured after 72 hrs by sulforhodamine B assay; settings: A2780, 72 h
Outline: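 A2780 cells grown in RPMI-1640 with L-glutamine, 10% FBS and 1% antibiotic-antimycotic, 37 °C, 5% CO2, subcultured at 80–90% confluence; seeded at 25000 cells per mL in 96-well plates; compound exposure 72 h at 37 °C; sulforhodamine B read-out; three independent experiments, each in triplicate.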

HT-29 = experiment: Antiproliferative activity against human HT-29 cells measured after 72 hrs by sulforhodamine B assay; settings: HT-29, 72 h; outline: as §1

Compound | IC50 (HeLa) | IC50 (MCF7) | IC50 (DU-145) | IC50 (A2780) | IC50 (HT-29)
C=C(CC[C@@]1(C)O[C@H]2O[C@H]3C[C@H]1[C@]21CC[C@@H]2[C@@]4(C)CC[C@H](O)C[C@@H]4C[C@H](O)[C@@]2(O)[C@H]31)C(C)C | > 10 µM | > 10 µM | > 10 µM | > 10 µM | > 10 µM
C=C(CC[C@]1(C)O[C@@H]2O[C@@]34[C@H](O)C[C@H]5C[C@@H](O)CC[C@]5(C)[C@H]3CC[C@]23[C@H]4[C@H](O)C[C@@H]31)C(C)C | > 10 µM | > 10 µM | > 10 µM | > 10 µM | 9.8 µM
COc1cc(=O)oc(/C=C/C=C/C=C/C(C)=C/[C@]2(C)O[C@H](C)[C@](C)(O)[C@@H]2O)c1C | > 10 µM | 4.2 to 6 µM | > 10 µM | 5.7 to 8.2 µM | > 10 µM
CC(=O)O[C@H]1C(=O)[C@@]2(C)[C@H]([C@H](OC(=O)c3ccccc3)[C@]3(O)C[C@H](OC(=O)[C@H](O)[C@@H](NC(=O)c4ccccc4)c4ccccc4)C(C)=C1C3(C)C)[C@]1(OC(C)=O)CO[C@@H]1C[C@@H]2O [PACLITAXEL] |  |  | 0.001 µM | 0.018 µM | 
